According to ChEMBL document CHEMBL4665728, “Synthesis and evaluation of 1,2,4-oxadiazole derivatives as potential anti-inflammatory agents by inhibiting NF-κB signaling pathway in LPS-stimulated RAW 264.7 cells” (Bioorg Med Chem Lett, 2020):
Activity calls are given as the source filed them. No cut-off for these calls is given here.

Tests used:
[1] = Cytotoxicity against mouse RAW 264.7 assessed as cell viability at 20 uM incubated for 24 hrs by MTT assay (reference value: 100%); type: cell-based, RAW264.7; conditions: RAW 264.7 cells, read-out: Activity
Method in brief: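 MTT viability of RAW264.7 cells at 20 µM, expressed as percent of DMSO vehicle control (100%); above 75% viability counted as non-toxic; doxorubicin used as control drug.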

[2] = tested on: RAW264.7; test: Antiinflammatory activity against mouse RAW264.7 cells assessed as inhibition of LPS-stimulated iNOS protein expression at 3 to 6 uM preincubated followed by LPS addition by Western blot analysis; type: functional, cell-based; conditions: dose microM 3-6
Method in brief: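 iNOS protein in LPS-stimulated RAW264.7 cells detected by Western blotting; mean ± SD, n = 3.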

[3] = tested on: RAW264.7; test: Antiinflammatory activity against mouse RAW264.7 cells assessed as reduction in LPS-induced TNFalpha mRNA expression at 3 to 6 uM incubated for 24 hrs by qRT-PCR analysis; type: functional, cell-based; conditions: dose microM 3-6, time 24.0 hrs
Method in brief: (§1)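 Cells co-treated with compound at several concentrations plus LPS (1 µg/mL) for 24 h; IL-6, IL-1β and TNFα mRNA by qRT-PCR, expressed as ratio to reference gene; mean ± SD, n = 3.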

[4] = tested on: RAW264.7; test: Antiinflammatory activity against mouse RAW264.7 cells assessed as reduction in LPS-induced IL1beta mRNA expression at 3 to 6 uM incubated for 24 hrs by qRT-PCR analysis; type: functional, cell-based; conditions: dose microM 3-6, time 24.0 hrs; method in brief: as §1
[5] = tested on: RAW264.7; test: Antiinflammatory activity against mouse RAW264.7 cells assessed as reduction in LPS-induced IL6 mRNA expression at 3 to 6 uM incubated for 24 hrs by qRT-PCR analysis; type: functional, cell-based; conditions: dose microM 3-6, time 24.0 hrs; method in brief: as §1
[6] = tested on: RAW264.7; test: Antiinflammatory activity against mouse RAW264.7 cells assessed as degradation in LPS-induced IkappaBalpha phosphorylation at 3 to 6 uM incubated for 45 mins by Western blot analysis; type: functional, cell-based; conditions: dose microM 3-6, time 45.0 min
Method in brief: (§2)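 RAW264.7 cells treated with a range of concentrations for 45 min; phospho-p65, p65, IκBα and β-actin detected by Western blot; three independent experiments.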

[7] = tested on: RAW264.7; test: Antiinflammatory activity against mouse RAW264.7 cells assessed as reduction in LPS-induced IkappaBalpha phosphorylation at 3 to 6 uM incubated for 45 mins by Western blot analysis; type: functional, cell-based; conditions: dose microM 3-6, time 45.0 min; method in brief: as §2
[8] = tested on: RAW264.7; test: Antiinflammatory activity against mouse RAW264.7 cells assessed as reduction in LPS-induced p65 phosphorylation at 3 to 6 uM incubated for 45 mins by Western blot analysis; type: functional, cell-based; conditions: dose microM 3-6, time 45.0 min; method in brief: as §2
[9] = tested on: RAW264.7; test: Antiinflammatory activity against mouse RAW264.7 cells assessed as inhibition of LPS-stimulated nuclear translocation of p65 at 20 uM preincubated for 1 hr followed by LPS addition and measured after 24 hrs by fluorescence microscopic method; type: functional, cell-based
Method in brief: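 RAW264.7 cells pretreated 1 h, then stimulated with LPS (1 µg/mL) or vehicle for 24 h; p65 immunostained and localisation viewed in overlaid fluorescence images; three individual experiments.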

[10] = tested on: RAW264.7; test: Cytotoxicity against mouse RAW 264.7 assessed as reduction in cell viability up to 100 uM incubated for 24 hrs by MTT assay; type: cell-based; conditions: raw264.7, 24 h
Method in brief: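 MTT viability of RAW264.7 cells across 0 to 100 µM, compared with vehicle control.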

[11] = tested on: RAW264.7; test: Antiinflammatory activity against mouse RAW264.7 cells assessed as inhibition of LPS-stimulated NO production; type: functional, cell-based
Method in brief: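 IC50 for inhibition of NO release by LPS-stimulated RAW264.7 macrophages; IC50 taken as the mean of three independent experiments.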

[12] = tested on: RAW264.7; test: Antiinflammatory activity against mouse RAW264.7 cells assessed as inhibition of TNFalpha-stimulated NF-kappaB activation by luciferase assay; type: functional, cell-based
[13] = tested on: RAW264.7; test: Antiinflammatory activity against mouse RAW264.7 cells assessed as inhibition of LPS-stimulated NO production at 20 uM relative to control; type: functional; set-up: scale not given: the % may be the effect or the level left
Method in brief: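 NO production by RAW264.7 cells stimulated with LPS; inhibitory ratio expressed relative to the LPS-treated group.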

Structure (SMILES) | viability at 24 h, 20 µM [1] [%] | Activity [13] [%] | other results
CSc1ccc(-c2nc(-c3ccc4[nH]ccc4c3)no2)cc1 | 22.8 |  | 
Cc1ccc(-c2nc(-c3ccc4[nH]ccc4c3)no2)cc1 | 51.2 |  | 
COc1ccccc1-c1nc(-c2ccc3[nH]ccc3c2)no1 | 45 |  | 
COc1ccc(-c2nc(-c3ccc4[nH]ccc4c3)no2)cc1 | 41.3 |  | 
C(=C\c1noc(-c2ccccc2)n1)/c1ccccc1 | 28.2 |  | 
c1ccc(-c2noc(-c3ccccc3)n2)cc1 | 42.1 |  | 
c1coc(-c2nc(-c3ccc4[nH]ccc4c3)no2)c1 | 99 | 86.6 | Activity [2]: Active; Activity [3]: Dose-dependent effect; Activity [4]: Dose-dependent effect; Activity [5]: Dose-dependent effect; Activity [6]: Dose-dependent effect; Activity [7]: Dose-dependent effect; Activity [8]: Active; Activity [9]: Active; Activity [10]: Non-Toxic; IC50 [11]: 12.8 µM; IC50 [12]: 1.35 µM
Fc1ccccc1-c1nc(-c2ccc3[nH]ccc3c2)no1 | 26.4 |  | 
c1ccc(-c2nc(-c3cccc4ccccc34)no2)cc1 | 90.4 | 59.89 | 
c1ccc(-c2nc(-c3cccc4[nH]ccc34)no2)cc1 | 64.3 | 45.71 | IC50 [11]: 27 µM; IC50 [12]: 13.8 µM
c1ccc(-c2nc(Cc3cccs3)no2)cc1 | 85.2 | 48.24 | 
c1cc2cc(-c3noc(C4CCC4)n3)ccc2[nH]1 | 85.4 | 57.58 | 
Fc1cccc(-c2nc(-c3ccc4[nH]ccc4c3)no2)c1 | 17.2 |  | 
c1ccc(-c2nc(-c3ccc4ccccc4c3)no2)cc1 | 86.2 | 63.58 | 
COc1cccc(-c2nc(-c3ccc4[nH]ccc4c3)no2)c1 | 88.1 | 53.94 | 
c1ccc(-c2nc(-c3ccncc3)no2)cc1 | 89 | 43.13 | 

Structure (SMILES) | viability at 24 h, 20 µM [1] [%] | Activity [13] [%] | other results
Fc1ccc(-c2nc(-c3ccc4[nH]ccc4c3)no2)cc1 | 16.8 |  | 
c1ccc(-c2nc(-c3ccc4[nH]ccc4c3)no2)cc1 | 79.4 | 46.76 | 
C#Cc1ccc(-c2nc(-c3ccc4[nH]ccc4c3)no2)cc1 | 23.6 |  | 
C1=CCC(c2nc(-c3ccc4[nH]ccc4c3)no2)C1 | 24.3 |  | 
Cc1ccccc1-c1nc(-c2ccc3[nH]ccc3c2)no1 | 85.3 | 47.22 | 
c1ccc(-c2nc(-c3ccc4cc[nH]c4c3)no2)cc1 | 31 |  | 
Oc1ccc(-c2nc(-c3ccc4[nH]ccc4c3)no2)cc1 | 36.5 |  | 
c1ccc(Cc2noc(-c3ccccc3)n2)cc1 | 89.6 | 39.33 | 
c1ccc(-c2nc(-c3c[nH]c4ccccc34)no2)cc1 | 11.6 |  | 
C[C@@H]1C[C@H]2[C@@H]3CCC4=CC(=O)C=C[C@]4(C)[C@@]3(F)[C@@H](O)C[C@]2(C)[C@@]1(O)C(=O)CO [DEXAMETHASONE] |  |  | IC50 [11]: 4.16 µM
CC(C)C[C@H](NC(=O)[C@H](Cc1ccccc1)NC(=O)c1cnccn1)B(O)O [BORTEZOMIB] |  |  | IC50 [12]: 0.03 µM
c1ccc(-c2nc(Cc3cccc4ccccc34)no2)cc1 | 92.8 | 41.64 | 
c1ccc(-c2nc(C3CCCC3)no2)cc1 | 85.4 | 34.28 | 
c1ccc(-c2nc(-c3cnccn3)no2)cc1 | 46.2 |  | 
c1cc2cc(-c3noc(C4CCCCC4)n3)ccc2[nH]1 | 68.8 |  | 
c1cc2cc(-c3noc(C4CCOCC4)n3)ccc2[nH]1 | 95.7 | 2.75 | 
